Measured values as given in ChEMBL document CHEMBL4177604, “Binding of triazole-linked galactosyl arylsulfonamides to galectin-3 affects Trypanosoma cruzi cell invasion” (Bioorg Med Chem, 2017).
Active and inactive are the calls of the source. The rule behind the calls is not given here.

Columns and labels:
[1] = molecular target: T1, Trans-sialidase (Trypanosoma cruzi) (UniProt Q26964); experiment: Inhibition of recombinant His-tagged Trypanosoma cruzi trans-sialidase N-terminal catalytic domain at 1 mM preincubated for 10 mins followed by MuNANA addition measured over 5 mins by fluorimetric assay relative to control
T1 sequence (whole entry): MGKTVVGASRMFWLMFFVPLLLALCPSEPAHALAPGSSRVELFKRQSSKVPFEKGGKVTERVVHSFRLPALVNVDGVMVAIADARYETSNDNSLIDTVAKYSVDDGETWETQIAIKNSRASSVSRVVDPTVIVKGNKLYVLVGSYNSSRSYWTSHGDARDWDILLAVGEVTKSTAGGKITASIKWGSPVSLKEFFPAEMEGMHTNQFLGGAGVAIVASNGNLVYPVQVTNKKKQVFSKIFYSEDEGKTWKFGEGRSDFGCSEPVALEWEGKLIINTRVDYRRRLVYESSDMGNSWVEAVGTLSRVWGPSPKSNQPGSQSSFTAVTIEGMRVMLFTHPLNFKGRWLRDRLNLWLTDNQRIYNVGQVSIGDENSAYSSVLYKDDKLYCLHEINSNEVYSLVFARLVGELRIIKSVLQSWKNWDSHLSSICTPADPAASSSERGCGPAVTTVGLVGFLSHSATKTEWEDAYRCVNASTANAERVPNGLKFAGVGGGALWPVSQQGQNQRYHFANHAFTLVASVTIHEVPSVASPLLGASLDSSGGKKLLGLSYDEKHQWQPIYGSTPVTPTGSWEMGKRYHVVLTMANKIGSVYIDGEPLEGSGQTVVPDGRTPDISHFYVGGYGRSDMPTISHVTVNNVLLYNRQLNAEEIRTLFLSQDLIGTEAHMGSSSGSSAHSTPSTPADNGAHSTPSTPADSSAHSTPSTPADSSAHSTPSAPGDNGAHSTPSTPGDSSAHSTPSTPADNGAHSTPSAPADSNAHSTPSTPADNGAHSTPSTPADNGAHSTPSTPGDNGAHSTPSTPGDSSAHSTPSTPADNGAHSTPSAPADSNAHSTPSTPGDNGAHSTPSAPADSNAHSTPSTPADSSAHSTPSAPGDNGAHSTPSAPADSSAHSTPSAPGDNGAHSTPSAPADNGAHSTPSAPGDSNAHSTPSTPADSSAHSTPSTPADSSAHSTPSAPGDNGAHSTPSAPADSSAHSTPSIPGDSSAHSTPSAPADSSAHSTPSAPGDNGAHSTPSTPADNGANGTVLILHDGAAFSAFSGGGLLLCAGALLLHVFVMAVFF
Procedure, shortened: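 Recombinant His-tagged 70 kDa trans-sialidase, truncated to the catalytic N-terminal domain, in phosphate buffer pH 7. Preincubated with inhibitor at 1.0 mM final for 10 min at 26 °C. MuNANA added to 0.1 mM and released fluorescence followed over 5 min (ex 360/em 460 nm). Triplicate. %I = 100 × [1 − Vi/V0].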

[2] = molecular target: Galectin-3 (Homo sapiens, UniProt P17931); experiment: Binding affinity to recombinant human galectin-3 expressed in Escherichia coli BL21 after 3 hrs
Procedure, shortened: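 Human galectin-3 expressed in E. coli BL21, purified on lactosyl-Sepharose, immobilized at 150 µg/mL (20 mM sodium acetate, pH 4.0, 16 h, 4 °C) on NHS-activated label-free biosensor. Compound dissolved in DMSO, diluted into PBS pH 7.4 with 1% or 2% DMSO, 0.09–400 µM, triplicate. Wavelength shift (pm) read over 3 h at 25 °C, blank-subtracted. EC50 from one-site binding fit.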

[3] = tested on: Trypanosoma cruzi; experiment: (§1) Antitrypanosomal activity against Trypanosoma cruzi Y trypomastigote infected in monkey LLC-MK2 cells assessed as inhibition of cell invasion by trypanosoma by measuring infected fibroblast at 250 uM pretreated with cells for 30 mins followed by trypomastigote infection measured after 18 hrs by panoptic dye-based optical microscopic analysis (reference value: 63%); type: functional; design: scale not given: the % may be the effect or the level left
Procedure, shortened: (§2)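 LLCMK2 cells adhered on coverslips, exposed to compound at 250 µM for 30 min, then infected with Y-strain trypomastigotes (1 x 10^5; 5 parasites per cell). Incubated 18 h at 37 °C, 5% CO2, then fixed, stained with panoptic dye and read by optical microscopy. Scored as % infected cells, mean amastigotes per cell, and infection index (% infected × mean parasites per cell). Triplicate.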

[4] = tested on: LLC-MK2; experiment: Cytotoxicity against monkey LLC-MK2 cells assessed as reduction in cell viability after 48 hrs by MTT assay; type: cell-based, Macaca mulatta; settings: rhesus monkey, llc-mk2, 48 h
Procedure, shortened: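 LLCMK2 cells, 1 x 10^4 per well, adhered overnight in RPMI 1640 with 10% FBS. Exposed to 500 to 67,5 µM compound in triplicate for 48 h at 37 °C, 5% CO2. MTT added for 4 h, formazan dissolved in DMSO, absorbance at 570 nm.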

[5] = tested on: Trypanosoma cruzi; experiment: Trypanocidal activity against Trypanosoma cruzi Y trypomastigote assessed as effect on parasite viability at 31.25 to 250 uM after 48 hrs by resazurin-based assay; type: functional, organism-based
Procedure, shortened: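 Culture-derived Y-strain trypomastigotes, 1 x 10^6 per well, in RPMI 1640 with 10% FBS containing compound (250 to 31,25 µM). Held 48 h at 37 °C, 5% CO2. Resazurin added for 6 h, then read at 570 and 600 nm. Viability from OD570 minus OD600, relative to untreated parasites.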

[6] = tested on: Trypanosoma cruzi; experiment: as §1, with “LLCMK2” for “LLC-MK2”, “infection index” for “infected fibroblast”, “68)” for “63%)”; type: functional; procedure, shortened: as §2
[7] = tested on: Trypanosoma cruzi; experiment: as §1, with “mean number of amastigote parasites per cells” for “infected fibroblast”, “analysis” for “analysis (reference value: 63%)”; type: functional, organism-based; procedure, shortened: as §2
[8] = molecular target: T2, Trans-sialidase (Trypanosoma cruzi, UniProt Q26964); experiment: Inhibition of Trypanosoma cruzi trans-sialidase using Trifluoromethylumbelliferyl alpha-sialoside as substrate by UV/visible spectrophotometer
T2 sequence (Q26964 whole entry): T1 sequence (whole entry)

Sequence of Galectin-3 (P17931 whole entry): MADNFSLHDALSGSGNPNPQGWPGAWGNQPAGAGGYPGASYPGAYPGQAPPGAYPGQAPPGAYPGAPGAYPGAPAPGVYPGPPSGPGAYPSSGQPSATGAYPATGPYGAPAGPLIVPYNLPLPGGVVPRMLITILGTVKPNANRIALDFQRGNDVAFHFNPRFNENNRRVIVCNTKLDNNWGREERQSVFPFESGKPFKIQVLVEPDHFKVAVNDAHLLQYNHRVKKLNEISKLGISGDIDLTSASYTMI

Row | SMILES | inhibition [1] | Activity [2] | EC50 [2] | IC50 [8] | Activity [3] | Activity [4] | Activity [5] | Activity_index [6] | Activity [7]
1 | COc1cc(NS(=O)(=O)c2ccc(-n3cc(CO[C@H]4[C@@H](O)[C@@H](CO)O[C@@H](OC)[C@@H]4O)nn3)cc2)nc(OC)n1 | 4.5 to 16% | Dose-dependent effect | 18.3 µM |  | 38% | Non-Toxic | inactive | 20 | Active
2 | Cc1ccc(S(=O)(=O)N2c3ccccc3C(=O)/C(=C/c3ccc(O)c(O)c3)C2c2ccc(O)c(O)c2)cc1 (stereo not drawn) |  |  |  | 600 nM |  |  |  |  | 
3 | CO[C@@H]1O[C@H](CO)[C@H](O)[C@H](OCc2cn(-c3ccc(S(N)(=O)=O)cc3)nn2)[C@H]1O | 4.5 to 16% | Dose-dependent effect | 40.7 µM |  | 47 - 54% | Non-Toxic | inactive | 28 - 44 | Active
4 | CO[C@@H]1O[C@H](CO)[C@H](O)[C@H](OCc2cn(-c3ccc(S(=O)(=O)NC(C)=O)cc3)nn2)[C@H]1O | 88% | Dose-dependent effect | 205 µM |  | 47 - 54% | Non-Toxic | inactive | 28 - 44 | Active

More lines, main results first:

Row | inhibition [1] | Activity [2] | EC50 [2] | IC50 [8] | SMILES | Activity [3] | Activity [4] | Activity [5] | Activity_index [6] | Activity [7]
5 | 4.5 to 16% | Dose-dependent effect | 67.7 µM |  | CO[C@@H]1O[C@H](CO)[C@H](O)[C@H](OCc2cn(-c3ccc(S(=O)(=O)Nc4nc(C)cc(C)n4)cc3)nn2)[C@H]1O | 47 - 54% | Non-Toxic | inactive | 28 - 44 | Active
6 | 4.5 to 16% |  |  |  | CO[C@@H]1O[C@H](CO)[C@H](O)[C@H](OCc2cn(-c3ccc(S(=O)(=O)Nc4nccc(C)n4)cc3)nn2)[C@H]1O | 47 - 54% | Non-Toxic | inactive | 28 - 44 | Active
7 | 4.5 to 16% | Dose-dependent effect | 17.2 µM |  | CO[C@@H]1O[C@H](CO)[C@H](O)[C@H](OCc2cn(-c3ccc(S(=O)(=O)Nc4cc(C)on4)cc3)nn2)[C@H]1O | 41% | Non-Toxic | inactive | 20 | Active
8 | 4.5 to 16% |  |  |  | CO[C@@H]1O[C@H](CO)[C@H](O)[C@H](OCc2cn(-c3ccc(S(=O)(=O)Nc4ccccn4)cc3)nn2)[C@H]1O | 47 - 54% | Non-Toxic | inactive | 28 - 44 | Active
